# Experimental data: ChEMBL document CHEMBL4689842, “EUbOPEN Chemogenomics Library wave 1” (2021)
# Tested on: Fibroblast
# Assay: Multiplex assay against human fibroblast
# Type: toxicity, cell-based
# Summary of the method: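 Per cents of healthy-nucleus cells form the tubulin, mitochondrial-mass and membrane-permeability phenotype values. Live cells were stained at seeding with Hoechst33342, BioTracker Green Microtubule Cytoskeleton Dye, MitoTracker Red and Annexin V Alexa Fluor 680. After compound addition they were imaged on a CQ1 microscope at 37°C and 5% CO2, and CellPathfinder machine-learning gating split them into Hoechst high-intensity objects or normal cells, normal cells into healthy, pyknosed or fragmented nuclei, and pyknosed cells into mitotic or apoptotic.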
# [1] = 12 h, 1 µM, compound concentration 1 uM, replicate 1
# [2] = 12 h, 1 µM, compound concentration 1 uM, replicate 2
# [3] = 12 h, 10 µM, compound concentration 10 uM, replicate 1
# [4] = 12 h, 10 µM, compound concentration 10 uM, replicate 2
# [5] = 24 h, 1 µM, compound concentration 1 uM, replicate 1
# [6] = 24 h, 1 µM, compound concentration 1 uM, replicate 2
# [7] = 24 h, 10 µM, compound concentration 10 uM, replicate 1
# [8] = 24 h, 10 µM, compound concentration 10 uM, replicate 2
# [9] = 48 h, 1 µM, compound concentration 1 uM, replicate 1
# [10] = 48 h, 1 µM, compound concentration 1 uM, replicate 2
# [11] = 48 h, 10 µM, compound concentration 10 uM, replicate 1
# [12] = 48 h, 10 µM, compound concentration 10 uM, replicate 2
compound,measurement,setting,value
Nc1ccc(C(=O)Nc2cccc(-c3nc(N4CCOCC4)c4oc5ncccc5c4n3)c2)cn1,Population Apoptotic (%),[1],63%
same,Population Fragmented Nuclei (%),[1],24%
same,Population Healthy Nuclei (%),[1],43%
same,Population Hoechst High Intensity Objects (%),[1],14%
same,Population Mitochondria Different-Phenotype (%),[1],4%
same,Population Mitotic Cells (%),[1],36%
same,Population Normal (%),[1],85%
same,Population Pyknosed Nuclei (%),[1],31%
same,Population Tubulin-Different-Phenotype (%),[1],60%
same,Total Cell Count,[1],134
same,Population Apoptotic (%),[2],9%
same,Population Fragmented Nuclei (%),[2],20%
same,Population Healthy Nuclei (%),[2],61%
same,Population Hoechst High Intensity Objects (%),[2],10%
same,Population Mitochondria Different-Phenotype (%),[2],21%
same,Population Mitotic Cells (%),[2],90%
same,Population Normal (%),[2],89%
same,Population Pyknosed Nuclei (%),[2],17%
same,Population Tubulin-Different-Phenotype (%),[2],28%
same,Total Cell Count,[2],55
same,Population Apoptotic (%),[3],54%
same,Population Fragmented Nuclei (%),[3],57%
same,Population Healthy Nuclei (%),[3],28%
same,Population Hoechst High Intensity Objects (%),[3],41%
same,Population Mitochondria Different-Phenotype (%),[3],9%
same,Population Mitotic Cells (%),[3],45%
same,Population Normal (%),[3],58%
same,Population Pyknosed Nuclei (%),[3],13%
same,Population Tubulin-Different-Phenotype (%),[3],80%
same,Total Cell Count,[3],554
same,Population Apoptotic (%),[4],51%
same,Population Fragmented Nuclei (%),[4],62%
same,Population Healthy Nuclei (%),[4],15%
same,Population Hoechst High Intensity Objects (%),[4],19%
same,Population Mitochondria Different-Phenotype (%),[4],76%
same,Population Mitotic Cells (%),[4],48%
same,Population Normal (%),[4],80%
same,Population Pyknosed Nuclei (%),[4],22%
same,Population Tubulin-Different-Phenotype (%),[4],90%
same,Total Cell Count,[4],69
same,Population Apoptotic (%),[5],38%
same,Population Fragmented Nuclei (%),[5],38%
same,Population Healthy Nuclei (%),[5],39%
same,Population Hoechst High Intensity Objects (%),[5],16%
same,Population Mitochondria Different-Phenotype (%),[5],3%
same,Population Mitotic Cells (%),[5],61%
same,Population Normal (%),[5],83%
same,Population Pyknosed Nuclei (%),[5],21%
same,Population Tubulin-Different-Phenotype (%),[5],64%
same,Total Cell Count,[5],169
same,Population Apoptotic (%),[6],21%
same,Population Fragmented Nuclei (%),[6],28%
same,Population Healthy Nuclei (%),[6],52%
same,Population Hoechst High Intensity Objects (%),[6],5%
same,Population Mitochondria Different-Phenotype (%),[6],42%
same,Population Mitotic Cells (%),[6],78%
same,Population Normal (%),[6],95%
same,Population Pyknosed Nuclei (%),[6],18%
same,Population Tubulin-Different-Phenotype (%),[6],27%
same,Total Cell Count,[6],57
same,Population Apoptotic (%),[7],68%
same,Population Fragmented Nuclei (%),[7],53%
same,Population Healthy Nuclei (%),[7],32%
same,Population Hoechst High Intensity Objects (%),[7],46%
same,Population Mitochondria Different-Phenotype (%),[7],30%
same,Population Mitotic Cells (%),[7],31%
same,Population Normal (%),[7],53%
same,Population Pyknosed Nuclei (%),[7],13%
same,Population Tubulin-Different-Phenotype (%),[7],76%
same,Total Cell Count,[7],514
same,Population Apoptotic (%),[8],84%
same,Population Fragmented Nuclei (%),[8],60%
same,Population Healthy Nuclei (%),[8],5%
same,Population Hoechst High Intensity Objects (%),[8],19%
same,Population Mitochondria Different-Phenotype (%),[8],100%
same,Population Mitotic Cells (%),[8],15%
same,Population Normal (%),[8],80%
same,Population Pyknosed Nuclei (%),[8],34%
same,Population Tubulin-Different-Phenotype (%),[8],100%
same,Total Cell Count,[8],80
same,Population Apoptotic (%),[9],66%
same,Population Fragmented Nuclei (%),[9],47%
same,Population Healthy Nuclei (%),[9],45%
same,Population Hoechst High Intensity Objects (%),[9],17%
same,Population Mitochondria Different-Phenotype (%),[9],0%
same,Population Mitotic Cells (%),[9],33%
same,Population Normal (%),[9],82%
same,Population Pyknosed Nuclei (%),[9],7%
same,Population Tubulin-Different-Phenotype (%),[9],60%
same,Total Cell Count,[9],190
same,Population Apoptotic (%),[10],0%
same,Population Fragmented Nuclei (%),[10],58%
same,Population Healthy Nuclei (%),[10],41%
same,Population Hoechst High Intensity Objects (%),[10],25%
same,Population Mitochondria Different-Phenotype (%),[10],3%
same,Population Mitotic Cells (%),[10],0%
same,Population Normal (%),[10],74%
same,Population Pyknosed Nuclei (%),[10],0%
same,Population Tubulin-Different-Phenotype (%),[10],76%
same,Total Cell Count,[10],205
same,Population Apoptotic (%),[11],51%
same,Population Fragmented Nuclei (%),[11],51%
same,Population Healthy Nuclei (%),[11],25%
same,Population Hoechst High Intensity Objects (%),[11],49%
same,Population Mitochondria Different-Phenotype (%),[11],46%
same,Population Mitotic Cells (%),[11],48%
same,Population Normal (%),[11],50%
same,Population Pyknosed Nuclei (%),[11],23%
same,Population Tubulin-Different-Phenotype (%),[11],78%
same,Total Cell Count,[11],516
same,Population Apoptotic (%),[12],100%
same,Population Fragmented Nuclei (%),[12],82%
same,Population Healthy Nuclei (%),[12],14%
same,Population Hoechst High Intensity Objects (%),[12],67%
same,Population Mitotic Cells (%),[12],0%
same,Population Normal (%),[12],32%
same,Population Pyknosed Nuclei (%),[12],2%
same,Population Tubulin-Different-Phenotype (%),[12],73%
same,Total Cell Count,[12],323
Cc1cn(-c2cc(NC(=O)c3ccc4c(c3)CN(c3cncnc3)C[C@@H]4C)cc(C(F)(F)F)c2)cn1,Population Apoptotic (%),[1],81%
same,Population Fragmented Nuclei (%),[1],31%
same,Population Healthy Nuclei (%),[1],50%
same,Population Hoechst High Intensity Objects (%),[1],15%
same,Population Membrane Permeable-Phenotype (%),[1],7%
same,Population Mitochondria Different-Phenotype (%),[1],4%
same,Population Mitotic Cells (%),[1],18%
same,Population Normal (%),[1],84%
same,Population Pyknosed Nuclei (%),[1],17%
same,Population Tubulin-Different-Phenotype (%),[1],9%
same,Total Cell Count,[1],147
same,Population Apoptotic (%),[2],42%
same,Population Fragmented Nuclei (%),[2],58%
same,Population Healthy Nuclei (%),[2],31%
same,Population Hoechst High Intensity Objects (%),[2],30%
same,Population Membrane Permeable-Phenotype (%),[2],0%
same,Population Mitochondria Different-Phenotype (%),[2],9%
same,Population Mitotic Cells (%),[2],57%
same,Population Normal (%),[2],70%
same,Population Pyknosed Nuclei (%),[2],10%
same,Population Tubulin-Different-Phenotype (%),[2],22%
same,Total Cell Count,[2],100
same,Population Apoptotic (%),[3],71%
same,Population Fragmented Nuclei (%),[3],33%
same,Population Healthy Nuclei (%),[3],49%
same,Population Hoechst High Intensity Objects (%),[3],13%
same,Population Mitochondria Different-Phenotype (%),[3],5%
same,Population Mitotic Cells (%),[3],28%
same,Population Normal (%),[3],86%
same,Population Pyknosed Nuclei (%),[3],17%
same,Population Tubulin-Different-Phenotype (%),[3],23%
same,Total Cell Count,[3],141
same,Population Apoptotic (%),[4],75%
same,Population Fragmented Nuclei (%),[4],67%
same,Population Healthy Nuclei (%),[4],18%
same,Population Hoechst High Intensity Objects (%),[4],36%
same,Population Membrane Permeable-Phenotype (%),[4],10%
same,Population Mitochondria Different-Phenotype (%),[4],50%
same,Population Mitotic Cells (%),[4],25%
same,Population Normal (%),[4],63%
same,Population Pyknosed Nuclei (%),[4],14%
same,Population Tubulin-Different-Phenotype (%),[4],40%
same,Total Cell Count,[4],87
same,Population Apoptotic (%),[5],92%
same,Population Fragmented Nuclei (%),[5],35%
same,Population Healthy Nuclei (%),[5],45%
same,Population Hoechst High Intensity Objects (%),[5],19%
same,Population Membrane Permeable-Phenotype (%),[5],11%
same,Population Mitochondria Different-Phenotype (%),[5],1%
same,Population Mitotic Cells (%),[5],7%
same,Population Normal (%),[5],80%
same,Population Pyknosed Nuclei (%),[5],19%
same,Population Tubulin-Different-Phenotype (%),[5],7%
same,Total Cell Count,[5],172
same,Population Apoptotic (%),[6],42%
same,Population Fragmented Nuclei (%),[6],51%
same,Population Healthy Nuclei (%),[6],37%
same,Population Hoechst High Intensity Objects (%),[6],28%
same,Population Membrane Permeable-Phenotype (%),[6],13%
same,Population Mitochondria Different-Phenotype (%),[6],8%
same,Population Mitotic Cells (%),[6],57%
same,Population Normal (%),[6],71%
same,Population Pyknosed Nuclei (%),[6],11%
same,Population Tubulin-Different-Phenotype (%),[6],17%
same,Total Cell Count,[6],87
same,Population Apoptotic (%),[7],66%
same,Population Fragmented Nuclei (%),[7],36%
same,Population Healthy Nuclei (%),[7],48%
same,Population Hoechst High Intensity Objects (%),[7],16%
same,Population Membrane Permeable-Phenotype (%),[7],3%
same,Population Mitochondria Different-Phenotype (%),[7],10%
same,Population Mitotic Cells (%),[7],33%
same,Population Normal (%),[7],83%
same,Population Pyknosed Nuclei (%),[7],15%
same,Population Tubulin-Different-Phenotype (%),[7],26%
same,Total Cell Count,[7],161
same,Population Apoptotic (%),[8],57%
same,Population Fragmented Nuclei (%),[8],66%
same,Population Healthy Nuclei (%),[8],20%
same,Population Hoechst High Intensity Objects (%),[8],36%
same,Population Membrane Permeable-Phenotype (%),[8],9%
same,Population Mitochondria Different-Phenotype (%),[8],18%
same,Population Mitotic Cells (%),[8],42%
same,Population Normal (%),[8],63%
same,Population Pyknosed Nuclei (%),[8],12%
same,Population Tubulin-Different-Phenotype (%),[8],36%
same,Total Cell Count,[8],85
